Measurements as given in ChEMBL document CHEMBL1153998, “Discovery and structure-activity study of a novel benzoxaborole anti-inflammatory agent (AN2728) for the potential topical treatment of psoriasis and atopic dermatitis” (Bioorg Med Chem Lett, 2009).
Values belong to the compound of their own block, whether it stands above or below them. Calls of active or inactive are those of the source. The rule behind the calls is not given here.

How the values were obtained:
Phosphodiesterase 3 = Phosphodiesterase 3 (Homo sapiens, UniProt Q14432+Q13370); assay: Inhibition of human recombinant PDE3 catalytic domain expressed in baculovirus-infected insect Sf9 cells by modified two-step method
Method in brief: (§1)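 Human recombinant enzymes from a baculoviral expression system, tested in a modified two-step PDE assay as part of a PDE1–11 isozyme panel. IC50 values were calculated from the means of three experiments.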

[1] = target: Phosphodiesterase 8 (Homo sapiens) (UniProt O95263+O60658); assay: Inhibition of human recombinant PDE8 expressed in baculovirus-infected insect Sf9 cells at 10 uM by modified two-step method
Chain of Phosphodiesterase 8 (Homo sapiens) (O60658 whole entry, looked up): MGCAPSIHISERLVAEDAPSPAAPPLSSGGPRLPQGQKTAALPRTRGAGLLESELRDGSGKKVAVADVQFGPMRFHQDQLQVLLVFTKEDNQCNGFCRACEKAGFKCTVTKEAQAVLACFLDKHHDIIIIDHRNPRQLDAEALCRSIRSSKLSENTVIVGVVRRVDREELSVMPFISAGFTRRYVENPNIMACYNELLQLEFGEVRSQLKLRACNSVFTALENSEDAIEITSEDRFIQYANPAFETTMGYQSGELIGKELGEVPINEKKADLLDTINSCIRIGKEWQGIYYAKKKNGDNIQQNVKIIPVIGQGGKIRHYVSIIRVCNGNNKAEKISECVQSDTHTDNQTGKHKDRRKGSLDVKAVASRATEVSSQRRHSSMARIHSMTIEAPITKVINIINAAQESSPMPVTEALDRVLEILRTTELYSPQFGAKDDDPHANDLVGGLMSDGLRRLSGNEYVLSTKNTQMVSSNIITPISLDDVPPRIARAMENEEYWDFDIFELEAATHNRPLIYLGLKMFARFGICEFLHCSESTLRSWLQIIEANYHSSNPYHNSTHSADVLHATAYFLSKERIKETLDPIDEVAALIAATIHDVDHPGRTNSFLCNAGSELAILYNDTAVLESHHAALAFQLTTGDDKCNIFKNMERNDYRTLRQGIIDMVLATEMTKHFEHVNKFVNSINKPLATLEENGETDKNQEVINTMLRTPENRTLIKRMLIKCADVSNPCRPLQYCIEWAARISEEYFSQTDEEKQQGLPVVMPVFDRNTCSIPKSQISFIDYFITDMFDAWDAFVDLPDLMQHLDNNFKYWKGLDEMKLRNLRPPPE
Chain of Phosphodiesterase 8 (Homo sapiens) (O95263 whole entry, looked up): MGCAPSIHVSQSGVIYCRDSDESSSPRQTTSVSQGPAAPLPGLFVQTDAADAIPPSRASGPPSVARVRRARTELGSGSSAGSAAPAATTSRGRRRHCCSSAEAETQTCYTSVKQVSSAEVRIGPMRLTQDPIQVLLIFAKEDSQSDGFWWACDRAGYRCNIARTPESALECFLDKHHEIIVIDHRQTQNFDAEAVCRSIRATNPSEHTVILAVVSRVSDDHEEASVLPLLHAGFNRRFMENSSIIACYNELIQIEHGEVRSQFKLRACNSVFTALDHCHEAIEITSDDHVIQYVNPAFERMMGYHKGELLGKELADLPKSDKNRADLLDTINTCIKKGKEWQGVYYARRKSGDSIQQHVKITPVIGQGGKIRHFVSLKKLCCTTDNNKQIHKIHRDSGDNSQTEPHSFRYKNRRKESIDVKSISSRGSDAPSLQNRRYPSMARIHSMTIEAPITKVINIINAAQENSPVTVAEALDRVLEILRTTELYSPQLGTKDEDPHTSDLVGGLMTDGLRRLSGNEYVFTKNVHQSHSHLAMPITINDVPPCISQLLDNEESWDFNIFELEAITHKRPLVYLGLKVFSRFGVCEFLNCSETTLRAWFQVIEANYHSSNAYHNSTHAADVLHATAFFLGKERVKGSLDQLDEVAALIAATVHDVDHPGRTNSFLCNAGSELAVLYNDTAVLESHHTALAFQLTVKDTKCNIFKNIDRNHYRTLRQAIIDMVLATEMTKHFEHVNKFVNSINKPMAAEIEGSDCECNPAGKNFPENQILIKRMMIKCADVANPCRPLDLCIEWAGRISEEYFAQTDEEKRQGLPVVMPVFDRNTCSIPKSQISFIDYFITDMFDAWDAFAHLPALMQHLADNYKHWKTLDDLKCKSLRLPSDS

PBMC [2] = assay: Antiinflammatory activity in human PBMC assessed as inhibition of IL4 release by FACS Array analysis; type: functional, cell-based
[3] = target: High affinity cGMP-specific 3',5'-cyclic phosphodiesterase 9A (Homo sapiens) (UniProt O76083); assay: Inhibition of human recombinant PDE9 expressed in baculovirus-infected insect Sf9 cells at 10 uM by modified two-step method
Chain of High affinity cGMP-specific 3',5'-cyclic phosphodiesterase 9A (Homo sapiens) (O76083 whole entry): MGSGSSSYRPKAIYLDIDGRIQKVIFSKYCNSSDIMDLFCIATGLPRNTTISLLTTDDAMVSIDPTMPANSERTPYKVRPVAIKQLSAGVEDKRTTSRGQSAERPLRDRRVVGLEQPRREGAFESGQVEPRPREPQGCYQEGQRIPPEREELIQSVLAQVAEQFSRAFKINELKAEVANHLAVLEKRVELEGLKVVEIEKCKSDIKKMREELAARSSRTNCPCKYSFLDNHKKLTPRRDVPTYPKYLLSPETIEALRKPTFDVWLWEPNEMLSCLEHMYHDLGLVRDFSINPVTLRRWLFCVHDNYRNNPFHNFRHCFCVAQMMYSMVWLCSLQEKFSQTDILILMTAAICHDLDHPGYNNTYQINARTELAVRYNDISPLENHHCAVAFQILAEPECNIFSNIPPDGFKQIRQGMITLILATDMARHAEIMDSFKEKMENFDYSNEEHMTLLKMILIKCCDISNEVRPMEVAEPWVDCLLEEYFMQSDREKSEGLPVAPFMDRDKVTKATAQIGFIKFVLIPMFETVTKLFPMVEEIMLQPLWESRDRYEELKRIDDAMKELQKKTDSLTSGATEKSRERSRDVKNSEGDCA

[4] = target: cAMP and cAMP-inhibited cGMP 3',5'-cyclic phosphodiesterase 10A (Homo sapiens) (UniProt Q9Y233); assay: Inhibition of human recombinant PDE10 expressed in baculovirus-infected insect Sf9 cells at 10 uM by modified two-step method
Chain of cAMP and cAMP-inhibited cGMP 3',5'-cyclic phosphodiesterase 10A (Homo sapiens) (Q9Y233 whole entry): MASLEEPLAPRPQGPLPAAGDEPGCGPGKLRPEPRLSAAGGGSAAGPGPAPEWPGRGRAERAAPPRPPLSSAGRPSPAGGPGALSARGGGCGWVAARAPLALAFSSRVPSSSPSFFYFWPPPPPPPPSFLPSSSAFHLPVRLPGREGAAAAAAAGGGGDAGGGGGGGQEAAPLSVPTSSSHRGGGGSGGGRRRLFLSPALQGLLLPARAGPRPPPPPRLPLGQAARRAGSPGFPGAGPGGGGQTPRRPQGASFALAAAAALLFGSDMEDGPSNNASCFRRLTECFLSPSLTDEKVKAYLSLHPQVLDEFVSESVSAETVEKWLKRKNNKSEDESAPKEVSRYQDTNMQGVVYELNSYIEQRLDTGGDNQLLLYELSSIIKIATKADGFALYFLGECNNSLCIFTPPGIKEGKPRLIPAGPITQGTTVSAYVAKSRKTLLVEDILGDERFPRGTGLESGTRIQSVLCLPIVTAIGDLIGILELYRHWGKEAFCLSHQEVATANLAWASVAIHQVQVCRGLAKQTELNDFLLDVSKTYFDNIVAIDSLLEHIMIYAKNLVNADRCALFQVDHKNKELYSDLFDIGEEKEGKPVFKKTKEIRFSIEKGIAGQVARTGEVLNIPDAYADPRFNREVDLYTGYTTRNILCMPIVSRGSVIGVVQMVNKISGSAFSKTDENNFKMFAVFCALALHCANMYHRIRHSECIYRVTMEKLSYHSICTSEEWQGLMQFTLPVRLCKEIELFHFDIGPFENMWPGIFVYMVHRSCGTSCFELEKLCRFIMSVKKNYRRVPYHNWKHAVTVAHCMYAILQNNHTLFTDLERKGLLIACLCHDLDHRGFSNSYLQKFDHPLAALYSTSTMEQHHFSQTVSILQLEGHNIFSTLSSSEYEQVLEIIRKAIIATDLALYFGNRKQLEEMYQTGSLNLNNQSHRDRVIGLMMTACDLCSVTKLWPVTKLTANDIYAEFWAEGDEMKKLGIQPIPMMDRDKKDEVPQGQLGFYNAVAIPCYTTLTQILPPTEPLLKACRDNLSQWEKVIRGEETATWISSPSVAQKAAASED

PBMC [5] = assay: Antiinflammatory activity in human PBMC assessed as inhibition of IL1-beta release by FACSArray analysis; type: functional, cell-based
[6] = target: cGMP-specific 3',5'-cyclic phosphodiesterase (Homo sapiens) (UniProt O76074); assay: Inhibition of human recombinant PDE5 expressed in baculovirus-infected insect Sf9 cells at 10 uM by modified two-step method
PBMC [7] = assay: Antiinflammatory activity in human PBMC assessed as inhibition of phytohemagglutininin-induced IFN-gamma release after 24 hrs by FACSArray analysis; type: functional, cell-based
PBMC [8] = assay: Antiinflammatory activity in human PBMC assessed as inhibition of phytohemagglutininin-induced IL10 release after 48 hrs by FACS Array analysis; type: functional, cell-based
PBMC [9] = assay: Antiinflammatory activity in human PBMC assessed as inhibition of LPS-induced TNFalpha release in after 24 hrs by FACS Array analysis; type: functional, cell-based
[10] = target: Dual 3',5'-cyclic-AMP and -GMP phosphodiesterase 11A (Homo sapiens) (UniProt Q9HCR9); assay: Inhibition of human recombinant PDE11 expressed in baculovirus-infected insect Sf9 cells at 10 uM by modified two-step method
PBMC [11] = assay: Antiinflammatory activity in human PBMC assessed as inhibition of phytohemagglutininin-induced IL5 release after 48 hrs by FACS Array analysis; type: functional, cell-based
PBMC [12] = assay: Antiinflammatory activity in human PBMC assessed as inhibition of phytohemagglutininin-induced IL2 release after 24 hrs by FACS Array analysis; type: functional, cell-based
[13] = target: Dual specificity calcium/calmodulin-dependent 3',5'-cyclic nucleotide phosphodiesterase 1A (Homo sapiens, UniProt P54750); assay: Inhibition of human recombinant PDE1A3 expressed in baculovirus-infected insect Sf9 cells by modified two-step method; method in brief: as §1
Chain of Dual specificity calcium/calmodulin-dependent 3',5'-cyclic nucleotide phosphodiesterase 1A (P54750 whole entry, the tested form may be a part): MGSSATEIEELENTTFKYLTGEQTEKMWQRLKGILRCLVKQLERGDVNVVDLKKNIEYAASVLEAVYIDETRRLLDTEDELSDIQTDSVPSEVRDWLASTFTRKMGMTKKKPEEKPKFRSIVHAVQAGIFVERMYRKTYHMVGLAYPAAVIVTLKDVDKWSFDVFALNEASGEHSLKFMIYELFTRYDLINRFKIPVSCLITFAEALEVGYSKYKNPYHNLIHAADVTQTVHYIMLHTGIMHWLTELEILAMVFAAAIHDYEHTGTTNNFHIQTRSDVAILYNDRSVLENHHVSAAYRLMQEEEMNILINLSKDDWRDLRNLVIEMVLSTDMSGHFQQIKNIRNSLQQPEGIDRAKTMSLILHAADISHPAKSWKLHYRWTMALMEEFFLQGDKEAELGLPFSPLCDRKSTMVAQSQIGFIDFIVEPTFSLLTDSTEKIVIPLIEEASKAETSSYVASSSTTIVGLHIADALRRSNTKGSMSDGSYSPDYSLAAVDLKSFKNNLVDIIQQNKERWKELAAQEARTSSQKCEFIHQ

Phosphodiesterase 4 [14] = target: T1, Phosphodiesterase 4 (Homo sapiens, UniProt P27815+Q08499+Q07343+Q08493); assay: Inhibition of human recombinant PDE4 catalytic domain expressed in baculovirus-infected insect Sf9 cells by modified two-step method
[15] = target: Phosphodiesterase 6 (Homo sapiens) (UniProt Q13956+P18545+P35913+O43924+P16499+P51160); assay: Inhibition of human recombinant PDE6 expressed in baculovirus-infected insect Sf9 cells at 10 uM by modified two-step method
Phosphodiesterase 4 [16] = target: T1, Phosphodiesterase 4; assay: Inhibition of PDE4 in human U937 cells assessed as accumulation of [3H]adenosine by scintillation counting; type: cell-based; conditions: u-937
[17] = target: cGMP-dependent 3',5'-cyclic phosphodiesterase (Homo sapiens) (UniProt O00408); assay: Inhibition of human recombinant PDE2 expressed in baculovirus-infected insect Sf9 cells at 10 uM by modified two-step method
Mus musculus [18] = assay: Antiinflammatory activity in mouse ear edema model assessed as inhibition of PMA-induced ear edema at 1 mg/ear administered 2 times 30 mins before and 15 mins after PMA challenge measured after 6 hrs of PMA application relative to control; type: functional
L929 = assay: Cytotoxicity against mouse L929 cells up to 100 uM; type: cell-based
[19] = target: High affinity 3',5'-cyclic-AMP phosphodiesterase 7A (Homo sapiens, UniProt Q13946); assay: Inhibition of human recombinant PDE7A1 expressed in baculovirus-infected insect Sf9 cells by modified two-step method
Chain of High affinity 3',5'-cyclic-AMP phosphodiesterase 7A (Q13946 whole entry): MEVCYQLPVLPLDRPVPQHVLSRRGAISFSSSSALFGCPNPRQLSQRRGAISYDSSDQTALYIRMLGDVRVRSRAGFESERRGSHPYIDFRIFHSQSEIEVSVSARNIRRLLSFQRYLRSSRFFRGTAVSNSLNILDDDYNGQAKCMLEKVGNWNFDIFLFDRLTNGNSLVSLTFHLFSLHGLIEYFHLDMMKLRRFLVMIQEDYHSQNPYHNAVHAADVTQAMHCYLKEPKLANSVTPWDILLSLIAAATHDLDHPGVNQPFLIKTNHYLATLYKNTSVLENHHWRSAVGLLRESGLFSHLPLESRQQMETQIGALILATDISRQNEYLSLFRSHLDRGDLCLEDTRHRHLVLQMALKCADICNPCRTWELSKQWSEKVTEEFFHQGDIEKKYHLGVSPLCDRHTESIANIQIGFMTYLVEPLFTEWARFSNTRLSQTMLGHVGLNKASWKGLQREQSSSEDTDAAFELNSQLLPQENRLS
Method in brief: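 PDE7A1 was a human recombinant enzyme from a baculoviral expression system, tested in a modified two-step assay. Its substrate concentration was reduced compared with the other panel isozymes. IC50 values were calculated from the means of three experiments.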

Mus musculus [20] = assay: Antiinflammatory activity in mouse ear edema model assessed as inhibition of PMA-induced ear edema at 3 mg/ear administered 2 times 30 mins before and 15 mins after PMA challenge measured after 6 hrs of PMA application relative to control; type: functional

Compound: O=C1CCc2cc(OCCCCc3nnnn3C3CCCCC3)ccc2N1 [CILOSTAZOL]
IC50 (Phosphodiesterase 3): 840 nM

Compound: N#Cc1ccc(Oc2ccc3c(c2)COB3O)cc1 [CRISABOROLE]
inhibition [1]: inactive
inhibition (PBMC [2]): inactive
inhibition [3]: inactive
inhibition [4]: inactive
inhibition (PBMC [5]): inactive
inhibition [6]: inactive
IC50 (PBMC [7]): 830 nM
IC50 (PBMC [8]): 5300 nM
IC50 (PBMC [9]): 540 nM
inhibition [10]: inactive
IC50 (PBMC [11]): 2400 nM
IC50 (PBMC [12]): 610 nM
IC50 [13]: 6100 nM
IC50 (Phosphodiesterase 4 [14]): 110 nM
inhibition [15]: inactive
IC50 (Phosphodiesterase 4 [16]): 490 nM
inhibition [17]: inactive
IC50 (Phosphodiesterase 3): 6400 nM
inhibition (INH) (Mus musculus [18]): 78%
Activity (L929): Non-toxic

Compound: COCc1nc2c([nH]1)c(=O)n(C)c(=O)n2CC(C)C
IC50 [13]: 10000 nM

IC50 (Phosphodiesterase 4 [16]): 7700 nM
Compound: OB1OCc2cc(Oc3ccc(F)cc3)ccc21

IC50 (Phosphodiesterase 4 [16]): 2000 nM
Compound: Cc1ccc(Oc2ccc3c(c2)COB3O)cc1

IC50 (Phosphodiesterase 4 [16]): 1300 nM
Compound: OB1OCc2cc(Oc3ccc(Cl)cc3)ccc21

IC50 (Phosphodiesterase 4 [16]): > 30000 nM
Compound: N#Cc1ccc(Oc2cccc3c2B(O)OC3)cc1

IC50 (Phosphodiesterase 4 [16]): 3700 nM
Compound: N#Cc1ccccc1Oc1ccc2c(c1)COB2O

IC50 (Phosphodiesterase 4 [16]): 6000 nM
Compound: N#Cc1ccc(Oc2cccc3c2COB3O)cc1

IC50 (Phosphodiesterase 4 [16]): 450 nM
Compound: OB1OCc2cc(Oc3ccc(C(F)(F)F)cc3)ccc21

IC50 (Phosphodiesterase 4 [16]): > 30000 nM
Compound: N#Cc1ccc(Oc2ccc3c(c2)B(O)OC3)cc1
inhibition (PBMC [2]): inactive
inhibition (PBMC [5]): inactive
IC50 (PBMC [7]): > 10000 nM
IC50 (PBMC [8]): > 10000 nM
IC50 (PBMC [9]): > 10000 nM
IC50 (PBMC [11]): > 10000 nM
IC50 (PBMC [12]): > 10000 nM
Activity (L929): Non-toxic

IC50 (Phosphodiesterase 4 [16]): 4400 nM
Compound: N#Cc1cccc(Oc2ccc3c(c2)COB3O)c1

IC50 (Phosphodiesterase 4 [16]): 3400 nM
Compound: CCN(CC)S(=O)(=O)c1ccc(Oc2ccc3c(c2)COB3O)cc1

Compound: Cc1ccc([N+](=O)[O-])cc1S(=O)(=O)N(C)C
IC50 [19]: 2200 nM

Compound: COc1ccc(C2CNC(=O)C2)cc1OC1CCCC1 (stereo not drawn) [ROLIPRAM]
inhibition (INH) (Mus musculus [20]): 53%
IC50 (PBMC [7]): 230 nM
IC50 (PBMC [8]): 880 nM
IC50 (PBMC [9]): 160 nM
IC50 (PBMC [11]): 500 nM
IC50 (PBMC [12]): 230 nM
inhibition (INH) (Mus musculus [18]): 6%

IC50 (Phosphodiesterase 4 [16]): 6800 nM
Compound: OB1OCc2cc(Oc3ccccc3)ccc21

IC50 (Phosphodiesterase 4 [16]): 2700 nM
Compound: COc1ccc(Oc2ccc3c(c2)COB3O)cc1

IC50 (Phosphodiesterase 4 [16]): > 30000 nM
Compound: CN1CCN(S(=O)(=O)c2ccc(Oc3ccc4c(c3)COB4O)cc2)CC1

IC50 (Phosphodiesterase 4 [16]): 1500 nM
Compound: CCN(CC)C(=O)c1ccc(Oc2ccc3c(c2)COB3O)cc1

IC50 (Phosphodiesterase 4 [16]): 6400 nM
Compound: O=C(O)c1ccc(Oc2ccc3c(c2)COB3O)cc1
inhibition (PBMC [2]): inactive
inhibition (PBMC [5]): inactive
IC50 (PBMC [7]): > 10000 nM
IC50 (PBMC [8]): > 10000 nM
IC50 (PBMC [9]): > 10000 nM
IC50 (PBMC [11]): > 10000 nM
IC50 (PBMC [12]): > 10000 nM
Activity (L929): Non-toxic

IC50 (Phosphodiesterase 4 [16]): 570 nM
Compound: O=C(c1ccc(Oc2ccc3c(c2)COB3O)cc1)N1CCOCC1

Compound: C[C@@H]1C[C@H]2[C@@H]3CCC4=CC(=O)C=C[C@]4(C)[C@@]3(F)[C@@H](O)C[C@]2(C)[C@@]1(O)C(=O)CO [DEXAMETHASONE]
inhibition (INH) (Mus musculus [18]): 72%
